Reference: article PMC3528827 (ACS chemical biology, 2012)

Tests used:
[1] = target: T1, S1P3 (Homo sapiens, UniProt Q99500); assay: Ligand-induced ERK phosphorylation; format: cell-based; settings: for ERK phosphorylation response: WT S1P3 Jump-In CHO cells
Procedure, shortened: (§1)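 Jump-In TI CHO-K cells carrying N-terminal triple-HA-tagged WT or point-mutant S1P3, stably retargeted and selected 4 weeks with blasticidin 10 μg/mL. Serum-starved 4 h, then exposed 5 min to increasing agonist. For antagonism, 1 uM antagonist was added 15 min beforehand or premixed with agonist. Phospho-p44/42 MAPK (Thr202/Tyr204) measured by sandwich ELISA; EC50 fitted from dose-response curves.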

[2] = Solubility; format: physicochemical
[3] = tested on: full panel of S1P receptors; assay: Profiling against the full panel of S1P receptors; format: cell-based; settings: Supporting Table S3
[4] = target: WT, W256L, and F263L mutant S1P3 (Homo sapiens, UniProt Q99500); assay: [33P]S1P radioligand binding and competition, Jump-In CHO cells; settings: 0.1 nM [33P]S1P, W256L and F263L Jump-In cell lines (all cell lines)
Procedure, shortened: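 Jump-In TI CHO-K cells (5 × 105) stably expressing WT, W256L or F263L S1P3, serum-starved 4 h. Incubated 30 min at 4 °C with 0.1 nM [33P]S1P plus increasing competitor in 20 mM Tris-HCl pH 7.5, NaCl, NaF, EDTA, Na3VO4, 0.5% fatty-acid-free BSA and protease inhibitors. Washed three times cold, lysed in 0.5% SDS, scintillation-counted. Normalized to each line's uncompeted binding (100%).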

[5] = Stability in biological systems; format: in vitro ADME
[6] = target: T1, S1P3; assay: S1P3-NFAT β-lactamase reporter; format: cell-based; settings: S1P3-CHO cells, calcium flux dependent β-lactamase assay
Procedure, shortened: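 CHO cells stably expressing human S1P3 and an NFAT-β-lactamase reporter, plated at 1 × 10^6/mL in phenol red-free DMEM with 0.5% charcoal/dextran FBS and held overnight at 37°C, 5% CO2. S1P dilution series plus six fixed allosteric-agonist levels (EC0–EC80), single-agonist controls, 4 h at 37°C. β-Lactamase FRET substrate with probenecid added, 2 h at room temperature. Read at ex 405 / em 535 and 460 nm. Mean ± SEM.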

[7] = target: M98A mutant S1P3 (Homo sapiens, UniProt Q99500, M98A); assay: ERK phosphorylation, M98A mutant S1P3 Jump-In CHO cells; format: cell-based
Procedure, shortened: as §1

[8] = target: T2, F263L S1P3 (Homo sapiens, UniProt Q99500, F263L); assay: MAPmates multiplex assay pERK1/2; format: cell-based
[9] = tested on: S1P1; settings: read-out: S1P1 EC50; in vitro; cited from earlier work
[10] = target: R114A mutant S1P3 (Homo sapiens, UniProt Q99500, R114A); assay: ERK phosphorylation, R114A mutant S1P3 Jump-In CHO cells; format: cell-based; settings: R114A mutant vs WT
Procedure, shortened: as §1

[11] = target: T2, F263L S1P3; assay: ERK phosphorylation, F263L mutant S1P3; format: cell-based; settings: ERK phosphorylation assay, vs WT
Procedure, shortened: as §1

[12] = target: T1, S1P3; assay: Receptor assays coupled to Gi and Gq; format: cell-based; settings: ERK phosphorylation, calcium flux, β-arrestin, NFAT-β-lactamase assays
[13] = tested on: S1P5; settings: read-out: S1P5 EC50; in vitro; cited from earlier work
[14] = tested on: S1P2; settings: read-out: S1P2 EC50; in vitro; cited from earlier work
[15] = tested on: panel of 55 GPCRs, ion channels, and transporters; assay: Ricerca profiling panel
[16] = tested on: S1P4; settings: read-out: S1P4 EC50; in vitro; cited from earlier work
[17] = target: W256L S1P3 (Homo sapiens, UniProt Q99500, W256L); assay: ERK phosphorylation, W256L mutant S1P3; format: cell-based; settings: ERK phosphorylation assay, vs WT
Procedure, shortened: as §1

[18] = ERK phosphorylation, SPM-242 at 1 uM

T2 sequence (Q99500 whole entry F263L): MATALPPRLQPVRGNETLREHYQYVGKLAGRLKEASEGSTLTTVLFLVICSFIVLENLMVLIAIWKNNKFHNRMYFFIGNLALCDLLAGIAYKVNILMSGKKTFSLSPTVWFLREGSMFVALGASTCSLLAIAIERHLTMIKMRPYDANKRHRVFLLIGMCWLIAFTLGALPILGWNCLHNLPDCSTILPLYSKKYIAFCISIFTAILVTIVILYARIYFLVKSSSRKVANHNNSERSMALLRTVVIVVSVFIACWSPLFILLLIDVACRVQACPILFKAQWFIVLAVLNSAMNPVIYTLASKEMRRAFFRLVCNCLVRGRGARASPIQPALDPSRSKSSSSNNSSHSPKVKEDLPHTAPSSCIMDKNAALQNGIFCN
T1 sequence (Q99500 whole entry): as the sequence (Q99500 whole entry F263L) above, with L263F counted along it
WT, W256L, and F263L mutant S1P3, sequence (Q99500 whole entry W256L/F263L): as the sequence (Q99500 whole entry F263L) above, with W256L counted along it
M98A mutant S1P3, sequence (Q99500 whole entry M98A): as the sequence (Q99500 whole entry F263L) above, with M98A, L263F counted along it
R114A mutant S1P3, sequence (Q99500 whole entry R114A): as the sequence (Q99500 whole entry F263L) above, with R114A, L263F counted along it
W256L S1P3, sequence (Q99500 whole entry W256L): as the sequence (Q99500 whole entry F263L) above, with W256L, L263F counted along it

Compound: NC(CO)(CCc1ccc(Sc2cccc(O)c2)cc1Cl)COP(=O)(O)O (single isomer, unassigned; (+)) [SPM-242, (+)-2-amino-4-(2-chloro-4-((3-hydroxyphenyl)thio)phenyl)-2-(hydroxymethyl)butyl dihydrogen phosphate]
- right-shift of the concentration response curve of S1P [1, 18]: 152 fold
- shift of the concentration response curve of CYM-5541 [1, 18]: 6 fold
- solubility [2]: low solubility
- selectivity among S1P receptors [3]: selective for S1P3
- competition for [33P]S1P binding [4]: reversed [^33P]S1P binding competitively in a dose dependent manner
- stability of phosphate-ester bond [5]: extremely labile

Compound: O=C(c1cc(C2CC2)on1)N(C1CCCCC1)C1CCCCC1 [CYM-5541, N,N-dicyclohexyl(5-cyclopropylisoxazol-3-yl)carboxamide]
- response on co-application of S1P and CYM-5541 [6]: additive and no synergy was observed
- ERK phosphorylation response [1]: agonist dose-dependent ERK phosphorylation
- agonist efficacy: maximum level of ERK phosphorylation compared with S1P ([1]; WT S1P3 Jump-In stable CHO cells): full agonist
- ERK phosphorylation response [7]: agonist dose-dependent ERK phosphorylation
- receptor activation (pERK1/2) compared to WT S1P3 [8]: significantly diminished receptor activation
- solubility [2]: low solubility
- EC50 [9]: > 10 µM
- ERK phosphorylation response [10]: comparable for WT and R114A
- effect of F263L mutation on ligand-induced receptor activation [11]: shifted CYM-5541-induced receptor activation
- signalling bias compared to S1P [12]: no such differences were observed
- EC50 [13]: > 25 µM
- competition for [33P]S1P binding [4]: unable to compete
- EC50 [14]: > 50 µM
- activity in Ricerca profiling panel [15]: no significant activities
- EC50 [16]: > 50 µM
- effect of W256L mutation on ligand-induced receptor activation [17]: did not affect

Compound: CCCCCCCCCCCCC/C=C/[C@@H](O)[C@@H](N)COP(=O)(O)O [S1P, Sphingosine 1-phosphate, reference compound]
- ERK phosphorylation response [1]: agonist dose-dependent ERK phosphorylation
- ERK phosphorylation response [7]: agonist dose-dependent ERK phosphorylation
- ERK phosphorylation response [10]: unable to respond
- effect of F263L mutation on ligand-induced receptor activation [11]: not S1P-induced activation
- competition for [33P]S1P binding [4]: competitively reversed in a dose dependent manner
- effect of W256L mutation on ligand-induced receptor activation [17]: did not affect
